Experimental data published in ChEMBL document CHEMBL3120102, “Structure-based design, synthesis and biological evaluation of novel anthra[1,2-d]imidazole-6,11-dione homologues as potential antitumor agents” (2013).

Assays:
Format in all cases: functional
HCT-116 = test: Cytotoxicity against human HCT116 cells assessed as growth inhibition after 48 hrs by SRB assay
Outline: (§1)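 NCI 60-cell-line five-dose screen at […]. Drug exposure was 48 h, followed by sulforhodamine B protein staining. GI50, TGI and LC50 were calculated against a time-zero control and untreated plates, with dose–response curves plotted from log10 concentration.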

SF-295 = test: Cytotoxicity against human SF295 cells assessed as growth inhibition after 48 hrs by SRB assay
Outline: (§2)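 NCI 60-cell-line screen, five-dose stage: each cell line exposed for 48 h to five concentrations spanning five log steps; cellular protein measured by sulforhodamine B colorimetry. A time-zero cell control and plates without drug are used to derive GI50, TGI and LC50 from log-concentration dose-response curves.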

[1] = Cytotoxicity against human Hs578T cells assessed as cell growth at 10 uM after 48 hrs by SRB assay; settings: Hs-578T, read-out: Activity
UO-31 = test: (§3) Cytotoxicity against human UO31 cells assessed as growth inhibition after 48 hrs by SRB assay
Outline: (§4)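 NCI 60-cell-line screen, two stages. Five-dose testing at […]. Cellular protein measured by sulforhodamine B colorimetry after 48 h drug exposure. A time-zero control and drug-free plates are used to derive GI50, TGI and LC50 from dose-response curves plotted as log10 concentration per cell line.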

[2] = as §3; settings: UO-31, 48 h; outline: as §4
ACHN = test: Cytotoxicity against human ACHN cells assessed as growth inhibition after 48 hrs by SRB assay; outline: as §1
SR = test: Cytotoxicity against human SR cells assessed as growth inhibition after 48 hrs by SRB assay; outline: as §4
HT-29 = test: Cytotoxicity against human HT-29 cells assessed as cell growth at 10 uM after 48 hrs by SRB assay; settings: HT-29, 48 h, read-out: Activity
OVCAR-5 = test: (§5) Cytotoxicity against human OVCAR5 cells assessed as growth inhibition after 48 hrs by SRB assay; outline: as §2
[3] = as §5; settings: OVCAR-5, 48 h; outline: as §2
NCI-H226 = test: Cytotoxicity against human NCI-H226 cells assessed as growth inhibition after 48 hrs by SRB assay; outline: as §2
Malme-3M = test: Cytotoxicity against human MALME-3M cells assessed as growth inhibition after 48 hrs by SRB assay; outline: as §1
BT-549 = test: Cytotoxicity against human BT549 cells assessed as growth inhibition after 48 hrs by SRB assay; outline: as §1
K562 = test: Cytotoxicity against human K562 cells assessed as growth inhibition after 48 hrs by SRB assay; outline: as §1
UACC-62 = test: Cytotoxicity against human UACC62 cells assessed as growth inhibition after 48 hrs by SRB assay; outline: as §4
NCI-H522 = test: Cytotoxicity against human NCI-H522 cells assessed as growth inhibition after 48 hrs by SRB assay; outline: as §2
MDA-MB-435 = test: Cytotoxicity against human MDA-MB-435 cells assessed as growth inhibition after 48 hrs by SRB assay; outline: as §2
SNB-19 = test: Cytotoxicity against human SNB19 cells assessed as growth inhibition after 48 hrs by SRB assay; outline: as §4
SK-MEL-2 = test: Cytotoxicity against human SK-MEL-2 cells assessed as growth inhibition after 48 hrs by SRB assay; outline: as §2
786-0 = test: Cytotoxicity against human 786-0 cells assessed as growth inhibition after 48 hrs by SRB assay; outline: as §1
TK-10 = test: Cytotoxicity against human TK10 cells assessed as growth inhibition after 48 hrs by SRB assay; outline: as §4
MDA-MB-231 = test: Cytotoxicity against human MDA-MB-231 cells assessed as growth inhibition after 48 hrs by SRB assay; outline: as §2
[4] = (§6) Cytotoxicity against human OVCAR4 cells assessed as growth inhibition after 48 hrs by SRB assay; settings: OVCAR-4, 48 h; outline: as §2
OVCAR-4 = test: as §6; outline: as §2
A498 = test: Cytotoxicity against human A498 cells assessed as growth inhibition after 48 hrs by SRB assay; outline: as §1
HL-60(TB) = test: Cytotoxicity against human HL-60(TB) cells assessed as growth inhibition after 48 hrs by SRB assay
Outline: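 NCI 60-cell panel five-concentration stage (0.01, 0.1, 1, 10, 100) in HL-60(TB). Cellular protein was measured by sulforhodamine B colorimetry after 48 h of exposure. A time-zero cell control and untreated plates allowed calculation of GI50, TGI and LC50. These were read from log10 concentration dose-response curves.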

MDA-MB-468 = test: Cytotoxicity against human MDA-MB-468 cells assessed as growth inhibition after 48 hrs by SRB assay; outline: as §2
IGROV-1 = test: Cytotoxicity against human IGROV1 cells assessed as growth inhibition after 48 hrs by SRB assay; outline: as §1
[5] = read-out: LC50 (the source's name)

## CCCSc1nc2ccc3c(c2[nH]1)C(=O)c1ccccc1C3=O
HCT-116
  growth inhibition (GI): Dose-dependent effect
HCT-116; HCT-116, 48 h
  GI50: 3.06 µM
  LC50: > 100 µM
  TGI: > 100 µM
SF-295
  growth inhibition (GI): Dose-dependent effect
SF-295; SF-295, 48 h
  GI50: 3.19 µM
  LC50: > 100 µM
  TGI: 60.2 µM
[1]
  growth at 10 µM: 33.3%
UO-31
  growth inhibition (GI): Dose-dependent effect
[2]
  GI50: 2.53 µM
  LC50: > 100 µM
  TGI: 70.2 µM
ACHN
  GI50: 2.69 µM
  TGI: 42.8 µM
  growth inhibition (GI): Dose-dependent effect
ACHN; [5]
  CC50: > 100 µM
SR
  GI50: 4.63 µM
  LC50 (50% lethal concentration): > 100 µM
  TGI: > 100 µM
  growth inhibition (GI): Dose-dependent effect
HT-29
  growth at 10 µM: 75.1%
OVCAR-5
  growth inhibition (GI): Dose-dependent effect
[3]
  GI50: 58.1 µM
  LC50: > 100 µM
  TGI: > 100 µM
NCI-H226
  growth inhibition (GI): Dose-dependent effect
NCI-H226; NCI-H226, 48 h
  GI50: 4.37 µM
  LC50: > 100 µM
  TGI: > 100 µM
Malme-3M
  GI50: 4.27 µM
  TGI: > 100 µM
  growth inhibition (GI): Dose-dependent effect
Malme-3M; [5]
  CC50: > 100 µM
BT-549
  growth inhibition (GI): Dose-dependent effect
BT-549; BT-549, 48 h
  GI50: 33.4 µM
  LC50 (concentration killing 50% of cells): > 100 µM
  TGI: > 100 µM
K562
  growth inhibition (GI): Dose-dependent effect
K562; K562, 48 h
  GI50: 36.4 µM
  TGI: > 100 µM
K562; K562, 48 h, read-out: LC50 (the source's name)
  CC50: > 100 µM
UACC-62
  growth inhibition (GI): Dose-dependent effect
UACC-62; UACC-62, 48 h
  GI50: 5.78 µM
  LC50: > 100 µM
  TGI: > 100 µM
NCI-H522
  growth inhibition (GI): Dose-dependent effect
NCI-H522; NCI-H522, 48 h
  GI50: 11.6 µM
  TGI: > 100 µM
NCI-H522; NCI-H522, 48 h, read-out: LC50 (the source's name)
  CC50: > 100 µM
MDA-MB-435
  growth inhibition (GI): Dose-dependent effect
MDA-MB-435; MDA-MB-435, 48 h
  GI50: > 100 µM
  LC50: > 100 µM
  TGI: > 100 µM
SNB-19
  growth inhibition (GI): Dose-dependent effect
SNB-19; SNB-19, 48 h
  GI50: 9.35 µM
  LC50: > 100 µM
  TGI: > 100 µM
SK-MEL-2
  growth inhibition (GI): Dose-dependent effect
SK-MEL-2; SK-MEL-2, 48 h
  GI50: 15.9 µM
  LC50 (50% lethal concentration): > 100 µM
  TGI: > 100 µM
786-0
  growth inhibition (GI): Dose-dependent effect
786-0; 786-0, 48 h
  GI50: 2.13 µM
  LC50 (concentration causing 50% net cell kill): 9.04 µM
  TGI: 4.39 µM
TK-10
  growth inhibition (GI): Dose-dependent effect
TK-10; TK-10, 48 h
  GI50: 3.25 µM
  LC50: > 100 µM
  TGI: 21.6 µM
MDA-MB-231
  growth inhibition (GI): Dose-dependent effect
MDA-MB-231; MDA-MB-231, 48 h
  GI50: 5.14 µM
  LC50: > 100 µM
  TGI: > 100 µM
[4]
  GI50: 5.05 µM
  LC50 (concentration killing 50% of cells): > 100 µM
  TGI: > 100 µM
OVCAR-4
  growth inhibition (GI): Dose-dependent effect
A498
  growth inhibition (GI): Dose-dependent effect
A498; A498, 48 h
  GI50: 13.9 µM
  TGI: > 100 µM
A498; A498, 48 h, read-out: LC50 (the source's name)
  CC50: > 100 µM
HL-60(TB)
  growth inhibition (GI): Dose-dependent effect
HL-60(TB); HL-60, 48 h
  GI50: 68.4 µM
  LC50: > 100 µM
  TGI: > 100 µM
MDA-MB-468
  growth inhibition (GI): Dose-dependent effect
MDA-MB-468; MDA-MB-468, 48 h
  GI50: 6.38 µM
  LC50: > 100 µM
  TGI: > 100 µM
IGROV-1
  growth inhibition (GI): Dose-dependent effect
IGROV-1; IGROV-1, 48 h
  GI50: 4.03 µM
  LC50: > 100 µM
  TGI: > 100 µM
